ChEMBL document CHEMBL1126205, “Novel spirosuccinimides with incorporated isoindolone and benzisothiazole 1,1-dioxide moieties as aldose reductase inhibitors and antihyperglycemic agents” (1992)
Calls of active or inactive are those of the source. No cut-off for these calls is given here.

Key:
[1] = biological target: Aldo-keto reductase family 1 member B1 (Bos taurus) (UniProt P16116); test: In vitro aldose reductase inhibitory activity measured by NADPH-dependent inhibition of glyceraldehyde reduction in a partially purified bovine lens preparation at 10E-6 M
Outline: (§1)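 Aldose reductase partially purified from bovine lens. Inhibition of NADPH-dependent glyceraldehyde reduction is measured at the single stated concentration and reported as percent inhibition, the mean of two determinations.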

[2] = biological target: Aldo-keto reductase family 1 member B1 (Bos taurus) (UniProt P16116); test: In vitro aldose reductase inhibitory activity measured by NADPH-dependent inhibition of glyceraldehyde reduction in a partially purified bovine lens preparation at 10E-7 M; outline: as §1
Rattus norvegicus [3] = test: In vivo galactitol inhibitory activity measured by its ability to inhibit galactitol accumulation in sciatic nerve at 10 mg/kg/day; format: functional
Outline: (§2)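 Rats (n = 6) fed 20% galactose for 4 days, with compound given in the diet at the stated daily dose. Galactitol accumulation was measured in lens, sciatic nerve and diaphragm, and % inhibition was taken versus the nontreated group. Means are from three to eight drug-treated tissue samples. Dunnett's multiple comparison test was applied, with p > 0.05 reported as not significant.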

Rattus norvegicus [4] = test: In vivo galactitol inhibitory activity measured by its ability to inhibit galactitol accumulation in diaphragm at 10 mg/kg/day; format: functional
Outline: (§3)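 Rats (n = 6) fed 20% galactose for 4 days, with compound given in the diet at the stated mg/kg per day. Galactitol accumulation in lens, sciatic nerve or diaphragm is scored as percent inhibition versus the non-treated group, as means of 3–8 drug-treated tissue samples. Dunnett's multiple comparison test applies; NS means p > 0.05.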

Rattus norvegicus [5] = test: In vivo galactitol inhibitory activity measured by its ability to inhibit galactitol accumulation in lens at 10 mg/Kg/day; format: functional; conditions: Lens of camera-type eye; outline: as §3
Mus musculus [6] = test: Antihyperglycemic activity measured as percent decrease in mice plasma glucose at 100 mg/Kg/day; format: functional
Outline: (§4)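 Male db/db (C57BL/KsJ) mice, 4–6 per group, dosed at 100 mg/kg per day. Plasma glucose of the drug-treated group is expressed as percent decrease relative to a vehicle-treated control group. Values are mean ± SE, with p < 0.05 marked.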

Rattus norvegicus [7] = test: In vivo galactitol inhibitory activity measured by its ability to inhibit galactitol accumulation in sciatic nerve at 52 mg/Kg/day; format: functional; outline: as §2
Rattus norvegicus [8] = test: In vivo galactitol inhibitory activity measured by its ability to inhibit galactitol accumulation in sciatic nerve at 3 mg/Kg/day; NS=Not significant (% Inhibition); format: functional, organism-based; outline: as §2
Rattus norvegicus [9] = test: In vivo galactitol inhibitory activity measured by its ability to inhibit galactitol accumulation in lens at 52 mg/Kg/day; format: functional; conditions: Lens of camera-type eye; outline: as §3
Rattus norvegicus [10] = test: In vivo galactitol inhibitory activity measured by its ability to inhibit galactitol accumulation in diaphragm at 3 mg/Kg/day; format: functional; outline: as §3
Rattus norvegicus [11] = test: In vivo galactitol inhibitory activity measured by its ability to inhibit galactitol accumulation in diaphragm at 52 mg/Kg/day; format: functional; outline: as §3
Rattus norvegicus [12] = test: In vivo galactitol inhibitory activity measured by its ability to inhibit galactitol accumulation in lens at 3 mg/Kg/day; NS=Not significant (% Inhibition); format: functional, organism-based; conditions: Lens of camera-type eye; outline: as §3
[13] = biological target: Aldo-keto reductase family 1 member B1 (Bos taurus) (UniProt P16116); test: in vitro aldose reductase inhibitory activity measured by NADPH-dependent inhibition of glyceraldehyde reduction in a partially purified bovine lens preparation at 10e -6M conc.
Outline: (§5)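 Partially purified aldose reductase from bovine lens. Inhibition of NADPH-dependent glyceraldehyde reduction was measured at a single test concentration. Values are % inhibition of enzymatic activity, mean of two determinations.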

[14] = biological target: Aldo-keto reductase family 1 member B1 (Bos taurus) (UniProt P16116); test: in vitro aldose reductase inhibitory activity measured by NADPH-dependent inhibition of glyceraldehyde reduction in a partially purified bovine lens preparation at 10e -7M conc.; g=no inhibitory activity; outline: as §5
Mus musculus [15] = test: Antihyperglycemic activity was determined by measuring percent decrease in plasma glucose at 100 mg/kg/day; format: functional; outline: as §4
Rattus norvegicus [16] = test: In vivo galactitol inhibitory activity measured by its ability to inhibit galactitol accumulation in sciatic nerve at 94 mg/kg/day; NS=not significant; format: functional, organism-based; outline: as §2
Rattus norvegicus [17] = test: In vivo galactitol inhibitory activity measured by its ability to inhibit galactitol accumulation in lens at 94 mg/Kg/day; NS=not significant; format: functional, organism-based; conditions: Lens of camera-type eye; outline: as §2
Rattus norvegicus [18] = test: In vivo galactitol inhibitory activity measured by its ability to inhibit galactitol accumulation in diaphragm at 101 mg/kg/day; format: functional; outline: as §3
Rattus norvegicus [19] = test: In vivo galactitol inhibitory activity measured by its ability to inhibit galactitol accumulation in lens at 101 mg/Kg/day; NS=Not significant (% Inhibition); format: functional, organism-based; conditions: Lens of camera-type eye; outline: as §3
Rattus norvegicus [20] = test: In vivo galactitol inhibitory activity measured by its ability to inhibit galactitol accumulation in sciatic nerve at 101 mg/kg/day; NS=Not significant (% Inhibition); format: functional, organism-based; outline: as §2
Rattus norvegicus [21] = test: In vivo galactitol inhibitory activity measured by its ability to inhibit galactitol accumulation in sciatic nerve at 73 mg/Kg/day; format: functional; outline: as §2
Rattus norvegicus [22] = test: In vivo galactitol inhibitory activity measured by its ability to inhibit galactitol accumulation in lens at 66 mg/Kg/day; format: functional; conditions: Lens of camera-type eye; outline: as §2
Rattus norvegicus [23] = test: In vivo galactitol inhibitory activity measured by its ability to inhibit galactitol accumulation in diaphragm at 73 mg/Kg/day; format: functional; outline: as §3
Rattus norvegicus [24] = test: In vivo galactitol inhibitory activity measured by its ability to inhibit galactitol accumulation in sciatic nerve at 81 mg/Kg/day; format: functional; outline: as §2
Rattus norvegicus [25] = test: In vivo galactitol inhibitory activity measured by its ability to inhibit galactitol accumulation in lens at 81 mg/Kg/day; format: functional; conditions: Lens of camera-type eye; outline: as §2
Rattus norvegicus [26] = test: In vivo galactitol inhibitory activity measured by its ability to inhibit galactitol accumulation in lens at 6 mg/Kg/day; format: functional, Lens of camera-type eye; conditions: Rattus norvegicus, Lens of camera-type eye; outline: as §3
Rattus norvegicus [27] = test: In vivo galactitol inhibitory activity measured by its ability to inhibit galactitol accumulation in lens at 6 mg/Kg/day; NS=Not significant (% Inhibition); format: functional, organism-based; conditions: Lens of camera-type eye; outline: as §3
Rattus norvegicus [28] = test: In vivo galactitol inhibitory activity measured by its ability to inhibit galactitol accumulation in diaphragm at 81 mg/Kg/day; format: functional; outline: as §3
Rattus norvegicus [29] = test: In vivo galactitol inhibitory activity measured by its ability to inhibit galactitol accumulation in lens at 10 mg/Kg/day; NS=Not significant (% Inhibition); format: functional; conditions: Lens of camera-type eye; outline: as §3
Rattus norvegicus [30] = test: In vivo galactitol inhibitory activity measured by its ability to inhibit galactitol accumulation in sciatic nerve at 6 mg/Kg/day; NS=Not significant (% Inhibition); format: functional, organism-based; outline: as §2
Rattus norvegicus [31] = test: In vivo galactitol inhibitory activity measured by its ability to inhibit galactitol accumulation in sciatic nerve at 9 mg/Kg/day; format: functional; outline: as §2
Rattus norvegicus [32] = test: In vivo galactitol inhibitory activity measured by its ability to inhibit galactitol accumulation in sciatic nerve at 50 mg/Kg/day; format: functional; outline: as §2
Rattus norvegicus [33] = test: In vivo galactitol inhibitory activity measured by its ability to inhibit galactitol accumulation in lens at 9 mg/Kg/day; format: functional; conditions: Lens of camera-type eye; outline: as §2
Rattus norvegicus [34] = test: In vivo galactitol inhibitory activity measured by its ability to inhibit galactitol accumulation in lens at 50 mg/Kg/day; format: functional; conditions: Lens of camera-type eye; outline: as §3
Rattus norvegicus [35] = test: In vivo galactitol inhibitory activity measured by its ability to inhibit galactitol accumulation in diaphragm at 50 mg/Kg/day; format: functional; outline: as §3
Rattus norvegicus [36] = test: In vivo galactitol inhibitory activity measured by its ability to inhibit galactitol accumulation in diaphragm at 6 mg/Kg/day; format: functional; outline: as §3
Rattus norvegicus [37] = test: In vivo galactitol inhibitory activity measured by its ability to inhibit galactitol accumulation in diaphragm at 9 mg/Kg/day; format: functional; outline: as §3
Mus musculus [38] = test: Antihyperglycemic activity measured as percent decrease in mice plasma glucose at 20 mg/Kg/day; format: functional
Outline: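 Male db/db (C57BL/KsJ) mice, 4–6 per group, dosed at the stated mg/kg per day. Plasma glucose is expressed as percent decrease versus the vehicle-treated group. Values are mean ± SE.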

[39] = biological target: Aldo-keto reductase family 1 member B1 (Bos taurus) (UniProt P16116); test: In vitro aldose reductase inhibitory activity measured by NADPH-dependent inhibition of glyceraldehyde reduction in a partially purified bovine lens preparation at 10E-5 M; outline: as §1

With `O=C1CC2(C(=O)N1)C(=O)N1CCOc3cc(Cl)cc2c31` (stereo not given) the inhibition [1] was 66%, the inhibition [2] was 32% and the inhibition in vivo at 10 mg/kg/day (Rattus norvegicus [3]) was 57%. The inhibition in vivo at 10 mg/kg/day (Rattus norvegicus [4]) was 88% and the inhibition in vivo at 10 mg/kg/day (Rattus norvegicus [5]) was 20%.
`CN1C(=O)c2ccc(F)cc2C12CC(=O)NC2=O` (stereo not given) gave an inhibition [1] of 74%, an inhibition [2] of 29% and a Decrease (Mus musculus [6]) of less than 15%. For the same compound, the inhibition in vivo at 52 mg/kg/day (Rattus norvegicus [7]) was 71%, the inhibition (Rattus norvegicus [8]) was “inactive” and the inhibition in vivo at 52 mg/kg/day (Rattus norvegicus [9]) was 26%. For the same compound, the inhibition in vivo at 3 mg/kg/day (Rattus norvegicus [10]) was 15%, the inhibition in vivo at 52 mg/kg/day (Rattus norvegicus [11]) was 68% and the inhibition (Rattus norvegicus [12]) was “inactive”.
With `CC1(COc2ccc(CC3SC(=O)NC3=O)cc2)CCCCC1` (stereo not given) [CIGLITAZONE] the inhibition [13] was 9%, the inhibition [14] was “inactive” and the Decrease (Mus musculus [15]) was 32%. The inhibition (Rattus norvegicus [16]) was “inactive” and the inhibition (Rattus norvegicus [17]) was “inactive”.
Work on `O=C1CC2(C(=O)N1)c1ccccc1C(=O)N2Cc1ccc(Br)cc1F` (stereo not given) yielded an inhibition [1] of 54%, an inhibition [2] of 7% and a Decrease (Mus musculus [6]) of 36%. For the same compound, the inhibition in vivo at 101 mg/kg/day (Rattus norvegicus [18]) was 30%, the inhibition (Rattus norvegicus [19]) was “inactive” and the inhibition (Rattus norvegicus [20]) was “inactive”.
`CCN1C(=O)c2ccccc2C12CC(=O)NC2=O` (stereo not given) was tested, and the inhibition [1] was 21%, the inhibition [2] was 0% and the inhibition in vivo at 73 mg/kg/day (Rattus norvegicus [21]) was 47%. The inhibition in vivo at 66 mg/kg/day (Rattus norvegicus [22]) was 25% and the inhibition in vivo at 73 mg/kg/day (Rattus norvegicus [23]) was 62%.
`CN1C(=O)c2cc(Cl)ccc2C12CC(=O)NC2=O` (stereo not given) was tested, and the inhibition [1] was 72%, the inhibition [2] was 21% and the Decrease (Mus musculus [6]) was less than 15%. It also gave an inhibition in vivo at 81 mg/kg/day (Rattus norvegicus [24]) of 77%, an inhibition in vivo at 81 mg/kg/day (Rattus norvegicus [25]) of 54% and an inhibition in vivo at 6 mg/kg/day (Rattus norvegicus [26]) of 31%. For the same compound, the inhibition (Rattus norvegicus [27]) was “inactive”, the inhibition in vivo at 81 mg/kg/day (Rattus norvegicus [28]) was 81% and the inhibition in vivo at 10 mg/kg/day (Rattus norvegicus [5]) was 34%. For the same compound, the inhibition (Rattus norvegicus [29]) was “inactive” and the inhibition (Rattus norvegicus [12]) was “inactive”.
In the case of `CN1C(=O)c2cc(Cl)c(Cl)cc2C12CC(=O)NC2=O` (stereo not given), the inhibition [1] is reported as 83%, the inhibition [2] is reported as 38% and the Decrease (Mus musculus [6]) is reported as 31%. The inhibition (Rattus norvegicus [30]) was “inactive”, the inhibition in vivo at 9 mg/kg/day (Rattus norvegicus [31]) was 25% and the inhibition (Rattus norvegicus [8]) was “inactive”. For the same compound, the inhibition in vivo at 50 mg/kg/day (Rattus norvegicus [32]) was 94%, the inhibition in vivo at 9 mg/kg/day (Rattus norvegicus [33]) was 10% and the inhibition in vivo at 50 mg/kg/day (Rattus norvegicus [34]) was 71%. The inhibition (Rattus norvegicus [27]) was “inactive”, the inhibition in vivo at 3 mg/kg/day (Rattus norvegicus [10]) was 25% and the inhibition in vivo at 50 mg/kg/day (Rattus norvegicus [35]) was 90%. For the same compound, the inhibition in vivo at 6 mg/kg/day (Rattus norvegicus [36]) was 44%, the inhibition in vivo at 9 mg/kg/day (Rattus norvegicus [37]) was 57% and the inhibition (Rattus norvegicus [12]) was “inactive”.
With `O=C1CC2(C(=O)N1)c1ccccc1S(=O)(=O)N2Cc1ccc(Cl)c(Cl)c1` (stereo not given) the inhibition [1] was 0%, the Decrease (Mus musculus [6]) was 27% and the Decrease (Mus musculus [38]) was less than 15%. The inhibition [39] was 63%.
